Measured values of several laboratories.
≈ marks a conversion by molar mass, not a printed value.
Organism: Pseudomonas aeruginosa
Effect on: microbial growth

Structure (SMILES) | assay | system | setting | MIC [µg/mL]
C[n+]1c(/C=C/c2ccc(O)cc2)cc(/C=C2\Sc3ccccc3N2CCCN2CCCC2)c2ccccc21.[I-] | broth dilution | ATCCBAA2108 | drug-resistant strain | > 64
CCCCCCCCCCCC(=O)OC[C@H]1O[C@@H](n2cc(C)c(=O)[nH]c2=O)C[C@@H]1O | broth dilution |  |  | 8 (≈ 18.8 µM)
COC(=O)c1cc(-c2cccc(NC(=S)Nc3ccc(OC)cc3)c2)on1 | broth dilution | ATCC27853 |  | > 64
CC1(C)SC2C(NC(=O)C(NC(=O)C3=C(O)C(Cc4ccc([N+](=O)[O-])cc4)NC3=O)c3ccccc3)C(=O)N2C1C(=O)O (stereo not shown) |  |  |  | 50 (≈ 82 µM)
Oc1cc(Cl)ccc1Oc1ccc(Cl)cc1Cl |  |  |  | > 25
CN[C@@H]1[C@H](O)[C@H](NC)[C@H]2O[C@@]3(O)C(=O)C[C@@H](C)O[C@H]3O[C@@H]2[C@H]1O | broth dilution | PAO1 |  | 100 (≈ 301 µM)
CC1(C)S[C@@H]2[C@H](NC(=O)[C@H](N)c3ccccc3)C(=O)N2[C@H]1C(=O)O | broth dilution | ATCCBAA2108 | drug-resistant strain | > 64
CCCCCCC#Cc1cncc(-c2nnc(SCc3cc([N+](=O)[O-])cc([N+](=O)[O-])c3)n2C)c1 |  |  |  | ≥ 20
COC(=O)c1cc(-c2cccc(NC(=S)Nc3cc(C(F)(F)F)cc(C(F)(F)F)c3)c2)on1 | broth dilution | ATCC27853 |  | > 64
C[n+]1c(/C=C/c2ccc(O)cc2)cc(/C=C2\Sc3ccccc3N2CCCN2CCOCC2)c2ccccc21.[I-] | broth dilution | ATCCBAA2108 | drug-resistant strain | > 64
COC(=O)c1cc(-c2cccc(NC(=O)NCc3ccccc3)c2)on1 | broth dilution | ATCC27853 |  | > 64
C[C@H]1COCCN1c1nc(NCc2cccnc2C(F)(F)F)c2cccnc2n1 | broth dilution | NCTC13437 |  | 64 (≈ 158 µM)
C[n+]1c(/C=C/c2c[nH]c3ccccc23)cc(/C=C2\Sc3ccccc3N2CCCN2CCCC2)c2ccccc21.[I-] | broth dilution | ATCCBAA2108 | drug-resistant strain | 32
COC(=O)c1cc(-c2cccc(NC(=O)Nc3cc(OC)ccc3OC)c2)on1 | broth dilution | ATCC27853 |  | > 64
C[n+]1c(/C=C/c2c[nH]c3ccccc23)cc(/C=C2\Sc3ccccc3N2CCCN2CCOCC2)c2ccccc21.[I-] | broth dilution | ATCCBAA2108 | drug-resistant strain | > 64
COC(=O)c1cc(-c2cccc(NC(=O)Nc3ccc(F)cc3F)c2)on1 | broth dilution | ATCC27853 |  | > 64
